From ChEMBL document CHEMBL3352101, “Synthesis and inhibitory activity on hepatitis C virus RNA replication of 4-(1,1,1,3,3,3-hexafluoro-2-hydroxy-2-propyl)aniline analogs” (Bioorg Med Chem Lett, 2014)
Calls of active or inactive are those of the source. The calls are words filed in the database; no cut-off is given here.

Experiments:
[1] = tested on: Hepatitis C virus; assay: Inhibition of HCV RNA replication in human Li23 cells (ORL8 system) by renilla luciferase reporter gene based replication assay; assay type: functional, organism-based, Hepacivirus hominis
[2] = Selectivity index, ratio of CC50 against human Li23 cells to EC50 against HCV RNA replication in human Li23 cells
Outline: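 SI was calculated as CC50/EC50. CC50 in Li23 cells came from a WST-1 assay. EC50 came from the ORL8 genome-length HCV RNA Renilla luciferase replication assay. All assays were done in triplicate.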

[3] = Cytotoxicity against human Li23 cells by WST assay
[4] = tested on: Hepatitis C virus; assay: Potentiation of 1 IU/mL IFN-alpha-induced inhibition of HCV RNA replication in human Li23 cells (ORL8 system) by renilla luciferase reporter gene based replication assay; assay type: functional, organism-based; settings: Hepacivirus hominis
Outline: (§1)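 Genome-length HCV RNA replication was read by Renilla luciferase in ORL8 (Li23) cells. Increasing compound concentrations were combined with IFN-α alone (1 IU/mL) or with IFN-α plus ribavirin (1 IU/mL + 6.3 µM; 4 IU/mL + ribavirin also tested). Assays were done in triplicate.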

[5] = tested on: Hepatitis C virus; assay: Potentiation of 1 IU/mL IFN-alpha and 6.3 uM ribavirin-induced inhibition of HCV RNA replication in human Li23 cells (ORL8 system) by renilla luciferase reporter gene based replication assay; assay type: functional, organism-based; settings: Hepacivirus hominis; outline: as §1
[6] = tested on: Hepatitis C virus; assay: Inhibition of HCV RNA replication in human Li23 cells (ORL8 system) at 5 uM in presence of 10 to 200 uM vitamin E by renilla luciferase reporter gene based replication assay; assay type: functional, organism-based; settings: Hepacivirus hominis
Outline: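 Genome-length HCV RNA replication was measured by Renilla luciferase in ORL8 (Li23) cells. Vitamin E was given at various concentrations, with the test compound absent or present at 5 µM. Assays were done in triplicate.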

[7] = tested on: Li23; assay: Induction of ROS generation in human Li23 cells (ORL8 system); assay type: functional, cell-based
Outline: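 ROS production in the ORL8 genome-length HCV RNA replicon system (Li23 cells) was measured by FACS analysis at a series of compound concentrations.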

[8] = tested on: Hepatitis C virus; assay: Inhibition of HCV RNA replication in human Li23 cells (ORL8 system) in presence of 1 IU/mL IFN-alpha by renilla luciferase reporter gene based replication assay; assay type: functional, organism-based; settings: Hepacivirus hominis
Outline: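 Li23 human hepatoma cells carrying replicating genome-length HCV RNA with a Renilla luciferase reporter (ORL8). Test compound given at a range of concentrations together with IFN-alpha at 1 IU/mL, with a vehicle control. HCV RNA replication read as luciferase reporter activity. Assays run in triplicate.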

[9] = tested on: Hepatitis C virus; assay: Inhibition of HCV RNA replication in human HuH7 cells (OR6 system) by renilla luciferase reporter gene based replication assay; assay type: functional, organism-based, Hepacivirus hominis; settings: Huh-7
Outline: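 The OR6 system carries genome-length HCV RNA with a Renilla luciferase reporter in HuH-7 hepatoma cells. Replication inhibition was measured and EC50 determined from runs done in triplicate.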

SMILES	EC50 [1] [µM]	Ratio CC50/EC50 [2]	CC50 [3] [µM]	further results
Cc1cc(C(O)(C(F)(F)F)C(F)(F)F)ccc1N(C)C(=O)c1ccccc1	1.7	5.3	9	–
CN(C(=O)c1ccccc1)c1ccccc1C(O)(C(F)(F)F)C(F)(F)F	> 20	–	> 20	–
CN(C(=O)Cc1ccccc1)c1ccc(C(O)(C(F)(F)F)C(F)(F)F)cc1	> 100	–	27	–
Cc1ccc(S(=O)(=O)N(C)c2ccc(C(O)(C(F)(F)F)C(F)(F)F)cc2)cc1	0.44	34	15	–
CN(c1ccc(C(O)(C(F)(F)F)C(F)(F)F)cc1)S(=O)(=O)c1ccccc1Br	0.5	18	9.1	–
CN(C(=O)c1ccccc1)c1ccc(C(OCCO)(C(F)(F)F)C(F)(F)F)cc1	11	–	> 20	–
CCN(C(=O)c1ccccc1)c1ccc(C(O)(C(F)(F)F)C(F)(F)F)cc1	0.78	24	19	–
CN(C(=O)Nc1ccccc1)c1ccc(C(O)(C(F)(F)F)C(F)(F)F)cc1	5.7	–	> 20	–
CN(C(=O)c1ccsc1)c1ccc(C(O)(C(F)(F)F)C(F)(F)F)cc1	17	2.6	44	–
Cc1ccccc1C(=O)N(C)c1ccc(C(O)(C(F)(F)F)C(F)(F)F)cc1	17	2.2	38	–
Cc1cc(N(C)C(=O)c2ccccc2)ccc1C(O)(C(F)(F)F)C(F)(F)F	> 100	–	87	–
CN(c1ccc(C(O)(C(F)(F)F)C(F)(F)F)cc1)S(=O)(=O)c1cccc(F)c1	0.36	53	19	–
CN(C(=O)c1cccnc1)c1ccc(C(O)(C(F)(F)F)C(F)(F)F)cc1	45	1.4	63	–
CN(C(=O)c1cccs1)c1ccc(C(O)(C(F)(F)F)C(F)(F)F)cc1	2.6	13	33	–
Cc1ccccc1S(=O)(=O)N(C)c1ccc(C(O)(C(F)(F)F)C(F)(F)F)cc1	0.36	33	12	–
CN(C(=O)c1ccccn1)c1ccc(C(O)(C(F)(F)F)C(F)(F)F)cc1	> 100	–	> 100	–
CC(=O)N(C)c1ccc(C(O)(C(F)(F)F)C(F)(F)F)cc1	14	2.9	40	–

SMILES	EC50 [1] [µM]	Ratio CC50/EC50 [2]	CC50 [3] [µM]	further results
CN(Cc1ccccc1)c1ccc(C(O)(C(F)(F)F)C(F)(F)F)cc1	3	4.3	13	–
O=C(Nc1ccc(C(O)(C(F)(F)F)C(F)(F)F)cc1)c1ccccc1	4.1	2.9	12	–
CN(c1ccc(C(O)(C(F)(F)F)C(F)(F)F)cc1)S(=O)(=O)c1ccccc1Cl	0.17	88	15	–
Cc1ccc(C(=O)N(C)c2ccc(C(O)(C(F)(F)F)C(F)(F)F)cc2)cc1	10	2.6	26	–
CCCCC(=O)N(C)c1ccc(C(O)(C(F)(F)F)C(F)(F)F)cc1	2.3	11	26	–
O=C(c1ccccc1)N(Cc1ccccc1)c1ccc(C(O)(C(F)(F)F)C(F)(F)F)cc1	2.9	2.6	7.5	–
CCCC(=O)N(C)c1ccc(C(O)(C(F)(F)F)C(F)(F)F)cc1	3.8	–	> 100	–
Cc1cccc(S(=O)(=O)N(C)c2ccc(C(O)(C(F)(F)F)C(F)(F)F)cc2)c1	0.35	31	11	–
CN(c1ccc(C(O)(C(F)(F)F)C(F)(F)F)cc1)S(=O)(=O)c1ccccc1	0.19	84	16	IC60 [1]: 5 µM; Activity [4]: Dose-dependent effect; Activity [5]: Dose-dependent effect; inhibition [6]: inactive; Activity [7]: Dose-dependent effect
CCCN(C(=O)c1ccccc1)c1ccc(C(O)(C(F)(F)F)C(F)(F)F)cc1	3.5	4.3	15	–
CN(C(=O)C12CC3CC(CC(C3)C1)C2)c1ccc(C(O)(C(F)(F)F)C(F)(F)F)cc1	1	17	17	–
COc1cccc(S(=O)(=O)N(C)c2ccc(C(O)(C(F)(F)F)C(F)(F)F)cc2)c1	2.1	6.2	13	–
NC(=O)c1ncn([C@@H]2O[C@H](CO)[C@@H](O)[C@H]2O)n1 [RIBAVIRIN]	8.7	–	–	inhibition [8]: Active
CN(C(=O)C1CCCCC1)c1ccc(C(O)(C(F)(F)F)C(F)(F)F)cc1	0.23	87	20	–
CN(C(=O)c1ccccc1)c1ccc(C(O)(C(F)(F)F)C(F)(F)F)cc1	0.32	203	65	EC50 [9]: > 20 µM
COc1ccc(S(=O)(=O)N(C)c2ccc(C(O)(C(F)(F)F)C(F)(F)F)cc2)cc1	1.4	5.6	7.9	–
Cc1cccc(C(=O)N(C)c2ccc(C(O)(C(F)(F)F)C(F)(F)F)cc2)c1	5.8	3.4	20	–
